SENP8 block-1 = SENP8 protease inhibitors, primary screen, biochemical, luminescence; purified SENP8, Z-RLRGG-aminoluciferin cleavage; inhibition, % at 10 µM; 330,000 tested, 1.2% active; in the data active means inhibition above about 50%
SENP6 block = SENP6 protease inhibitors, primary screen, biochemical, luminescence, uHTS; Recombinant SENP6 catalytic domain, aminoluciferin luminescence; inhibition, % at 10 µM; 330,000 tested, 1.8% active; AID 2599, 2010;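 active means inhibition above about 50% at the single tested dose, limit read from the data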;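 further: plate controls were DMSO wells with enzyme for no effect and DMSO wells lacking enzyme for full effect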
SENP7 block = SENP7 protease inhibitors, primary screen, biochemical, luminescence, uHTS. recombinant SENP7, Z-RLRGG-aminoluciferin luminescence, 40 min. Sentrin-specific protease 7 (Homo sapiens), Q9BQF6. inhibition, % at 5 µM. 330,000 tested, 1.5% active;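 active means inhibition above about 50% at the single test dose, limit read from the data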;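 further: plate controls were DMSO with enzyme for no effect and no enzyme buffer wells for full effect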
Target sequence (Q9BQF6 706-1050 limits assumed): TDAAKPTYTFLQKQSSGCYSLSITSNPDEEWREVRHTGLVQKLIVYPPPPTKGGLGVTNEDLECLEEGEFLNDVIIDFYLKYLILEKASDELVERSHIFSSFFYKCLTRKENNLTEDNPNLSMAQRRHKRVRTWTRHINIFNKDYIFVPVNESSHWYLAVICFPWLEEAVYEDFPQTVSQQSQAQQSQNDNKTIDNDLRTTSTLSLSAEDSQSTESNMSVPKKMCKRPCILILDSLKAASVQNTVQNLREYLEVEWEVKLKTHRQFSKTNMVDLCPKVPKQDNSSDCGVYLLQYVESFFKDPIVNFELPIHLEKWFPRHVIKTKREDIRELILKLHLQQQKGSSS
SENP8 block-2 = human SENP8 protease inhibitors, primary screen, biochemical, fluorescence, Nedd8 protein substrate, uHTS; Sentrin-specific protease 8 (Homo sapiens), Q96LD8; inhibition, % at 20 µM; recombinant SENP8; 360,000 tested, 0.64% active; in the data active means inhibition mostly above about 40%, no sharp cut-off; inactive means mostly below about 27%
SENP1 inh = human SENP1 catalytic domain inhibitors, primary screen, biochemical, FRET, uHTS; inhibition, % at 10 µM; recombinant SENP1 catalytic domain, CyPet-SUMO1-YPet FRET cleavage; 360,000 tested, 0.21% active; Sentrin-specific protease 1 (Homo sapiens), Q9P0U3;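 active means inhibition at least 30% at 10 µM, raw YFP signal under a set limit, fluorescence ratio 0.5 to 1.5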;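 further: 0% = enzyme with DMSO and 100% = no enzyme wells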
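Test system: recombinant human SENP1 catalytic domain, His6-tagged / Medium: pH 8 Tris buffer with EDTA, NaCl, BME, BSA, NP40, catalase / Also added: SUMO1 FRET substrate flanked by Cypet and Ypet, 25 nM / Times: 50 min reaction at room temperature / Signal: FRET, CFP and YFP emission / Control set: no-enzyme low control and enzyme-plus-DMSO high control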
Numbers without * were called inactive; . = not tested or not shown. Only some compounds are listed: those with a hit (about 2.5% of all), similar ones and a draw of the others.

SMILES | SENP8 block-1 | SENP6 block | SENP7 block | SENP8 block-2 | SENP1 inh
COc1cccc2sc3cc(C#Cc4ccccn4)ccc3c(=O)c12 | 11 | 17 | -1 | -242 | -33
CS/C(N)=N/N=C/c1ccc2c(c1)OCO2 | 20 | 25 | 50* | 7 | 0
CN(Cc1cnccn1)C(=O)C1CCC(=O)N(CCc2ccc(Cl)cc2)C1 (stereo not drawn) | -9 | -8 | -1 | 12 | 2
Clc1ccccc1OCc1nc(-c2ccccn2)no1 | 69* | 86* | 84* | 26 | 1
CCOC(=O)c1c2c(n(C)c1COC)C(=O)C(=O)c1ccc(Br)cc1-2 | 97* | 96* | 95* | . | .
O=C(Cc1cccc(NC(=O)C2CCCN(C(=O)C3CCCC3)C2)c1)Nc1ccc(C(=O)N2CCCCC2)cc1 (stereo not drawn) | . | . | . | 16 | 0
COc1ccc(C(c2c(C)[nH]n(-c3ccccc3)c2=O)c2c(C)[nH]n(-c3ccccc3)c2=O)cc1OC | -4 | 8 | 31 | 84* | 2
COC(=O)C1=NN(C(=O)c2cccc(Br)c2)C(O)(c2ccc(Cl)cc2)C1 (stereo not drawn) | 1 | -5 | 1 | 28 | 65*
C=CCNc1nc(-c2ccc3c(c2)OCCO3)cs1 | 82* | 90* | 66* | 10 | -3
Cc1ccc(C(=O)NCC(=O)OCCCOC(=O)CNC(=O)c2ccc(C)cc2)cc1 | 14 | -8 | -2 | -6 | 2
O=c1c2ccccc2cnn1CCOc1ccccc1 | 92* | 92* | 93* | 8 | -1
COc1cc(/C=C2\SC(=S)N(NC(=O)c3cccnc3)C2=O)ccc1O | -3 | -18 | 6 | 30 | 49*
O=C(O)c1cccc(COc2ccccc2Cl)c1 | 98* | 99* | 5 | 5 | 1
O=C(c1ccccc1)N1CCN(c2ccc([N+](=O)[O-])c(NCc3cccnc3)c2)CC1 | -6 | -24 | -10 | 21 | 3
Oc1cccc(C=NNc2ccccn2)c1 | . | . | . | 14 | 1
Cc1ccc(S(=O)(=O)/N=C2\C=C(NS(=O)(=O)c3ccccc3)C(=O)c3ccccc32)c(C)c1 | . | . | . | 50* | -1
CCOC(=O)C1CCN(C(=O)c2ccccc2NC(=O)C2=C(C)OCCS2)CC1 | 10 | 7 | -2 | 1 | 2
O=C(NCc1ccccn1)C1CCCN(S(=O)(=O)c2cc(Cl)ccc2Cl)C1 (stereo not drawn) | . | . | . | 43* | 3
COc1ccc(CNC(=O)c2cccnc2)cc1 | 2 | 15 | -4 | 10 | 1
CCOC(=O)Nc1ccc(Oc2ccccc2)cc1 | 5 | 12 | 12 | 8 | 1
O=S(=O)(O)c1ccc(SCc2ccccc2)nc1 | 10 | 17 | 5 | 13 | 0
Cc1ccc(-n2nc3ccc(N)cc3n2)cc1 | 80* | 89* | 34 | -496 | -19
O=C1NNC(c2ccccc2)=N/C1=C\c1ccccc1 | 5 | 2 | 6 | 47* | 1
C=C(C)C1CC=C(C)/C(=N\NC(=O)CNc2cccc3ccccc23)C1 (stereo not drawn) | 42 | 60* | 12 | -369 | -23
NS(=O)(=O)c1ccc(N/N=C/c2ccc(O)c(O)c2O)c([N+](=O)[O-])c1 | . | . | . | 106* | 2
SMILES | SENP8 block-1 | SENP6 block | SENP7 block | SENP8 block-2 | SENP1 inh
C[C@H](NC(=O)c1cc2cc(Cl)ccc2n1C)C(=O)N1CCC[C@H]1C(=O)O | -11 | -16 | 10 | 13 | -1
O=C(Nc1ccc([N+](=O)[O-])cc1Cl)c1cc(Cl)ccc1O | 98* | 99* | 100* | 12 | 3
NC(=O)C1CCCN(C(=O)c2[nH]c(C(F)(F)F)nc2-c2ccccc2)C1 (stereo not drawn) | . | . | . | 15 | 2
CN(C)Cc1c(C(=O)N/N=C/C2CC=CCC2)nnn1-c1nonc1N (stereo not drawn) | 8 | 5 | 5 | 14 | -1
COc1ccc(Cc2n[nH]c(=S)n2NC(=O)Nc2ccc(Cl)c(Cl)c2)cc1 | -9 | -21 | 3 | 20 | 4
Cc1cccc(NC(=O)CNC(=O)c2ccc(S(=O)(=O)NCc3ccco3)cc2)c1C | . | . | . | 13 | 1
Cc1[nH]n(-c2ccccc2)c(=O)c1/C=N/NC(=O)c1cccc([N+](=O)[O-])c1 | 0 | 9 | -1 | 52* | 0
Cc1ccc(CN2CC(C(=O)N3CCN(c4ccccc4O)CC3)CC2=O)cc1 (stereo not drawn) | -9 | -12 | 4 | -1 | 2
CCNCc1ccccc1OCc1ccccc1 | -6 | -7 | -3 | -1 | -1
